From ChEMBL document CHEMBL4610125, “Evaluation of Manassantin A Tetrahydrofuran Core Region Analogues and Cooperative Therapeutic Effects with EGFR Inhibition” (J Med Chem, 2020)
Active and inactive are the calls of the source. No cut-off for these calls is given here.

Legend:
[1] = test system: HEK-293T; experiment: Inhibition of HIF1 transactivation activity in HEK293T cells transfected with pGL3-5HRE-VEGF-luciferase at 0.01 to 1 uM incubated for 24 hrs under hypoxia condition by luciferase reporter gene assay; type: cell-based; details: Homo sapiens
In short: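 HEK-293T cells were seeded at 5 × 10³/well, left 24 h, then co-transfected with a 5×HRE (human VEGF promoter) firefly luciferase plasmid and a pRL-SV40 Renilla plasmid. Cells were exposed to hypoxia (1% O₂) with serially diluted compound (0, 0.01, 0.1, 1 μM) for 24 h, with 10 μM 17-AAG as reference. Dual-Glo readout, with firefly normalized to Renilla. Three independent experiments.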

[2] = test system: Lewis lung carcinoma cell line; experiment: animal or person; type: functional; details: Mus musculus, ip, read-out: TGI
[3] = test system: Lewis lung carcinoma cell line; experiment: Antitumor activity against mouse LLC cells allografted in C57BL/6J mouse assessed as inhibition of tumor growth at 5 mg/kg, ip dosed every 3 days for 17 days starting from 2 days after inoculation and co-treated with 5 mg/kg, ip EGFR inhibitor gefitinib relative to control; type: functional; details: read-out: TGI
In short: (§1)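 Male C57BL/6 mice, 5−6 weeks old, were given LLC cells (2 × 10⁵ in 200 μL serum-free medium) s.c. into the dorsal flanks on Day 0. From day 2, groups of n = 5 received 5 mg/kg i.p. […]. Tumor size was measured three times a week and tumor weight at sacrifice. Statistics were versus the vehicle control.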

[4] = test system: Lewis lung carcinoma cell line; experiment: Antitumor activity against mouse LLC cells allografted in C57BL/6J mouse assessed as reduction tumor weight at 5 mg/kg, ip dosed every 3 days for 17 days starting from 2 days after inoculation relative to control; type: functional, organism-based; in short: as §1
[5] = test system: Lewis lung carcinoma cell line; experiment: Antitumor activity against mouse LLC cells allografted in C57BL/6J mouse assessed as reduction of tumor weight at 5 mg/kg, ip dosed every 3 days for 17 days starting from 2 days after inoculation and co-treated with 5 mg/kg, ip EGFR inhibitor gefitinib relative to control; type: functional, organism-based; in short: as §1
[6] = Toxicity in C57BL/6J mouse allografted with mouse LLC cells assessed as effect on body weight at 5 mg/kg, ip dosed every 3 days for 17 days starting from 2 days after inoculation; type: organism-based, Lewis lung carcinoma; details: in vivo; in short: as §1
[7] = Toxicity in C57BL/6J mouse allografted with mouse LLC cells assessed as effect on body weight at 5 mg/kg, ip dosed every 3 days for 17 days starting from 2 days after inoculation and co-treated with 5 mg/kg, ip EGFR inhibitor gefitinib; type: organism-based, Lewis lung carcinoma; details: in vivo; in short: as §1

| SMILES | inhibition [1] | also measured |
| --- | --- | --- |
| COc1ccc(C(=O)[C@@H](C)Oc2ccc([C@@H]3CCC[C@H](c4ccc(O[C@H](C)C(=O)c5ccc(OC)c(OC)c5)c(OC)c4)O3)cc2OC)cc1OC | inactive |  |
| COc1ccc(C(=O)[C@@H](C)Oc2ccc([C@@H]3CC[C@@H](c4ccc(O[C@H](C)C(=O)c5ccc(OC)c(OC)c5)c(OC)c4)N3)cc2OC)cc1OC | Dose-dependent effect |  |
| COc1ccc(C(=O)[C@H](C)Oc2ccc(/C=C/c3ccc(O[C@H](C)C(=O)c4ccc(OC)c(OC)c4)c(OC)c3)cc2OC)cc1OC | inactive |  |
| COc1ccc(C(=O)[C@@H](C)Oc2ccc(CC3(Cc4ccc(O[C@H](C)C(=O)c5ccc(OC)c(OC)c5)c(OC)c4)SCCCS3)cc2OC)cc1OC | inactive |  |
| COc1ccc([C@@H](O)[C@@H](C)Oc2ccc([C@H]3O[C@H](c4ccc(O[C@H](C)[C@H](O)c5ccc(OC)c(OC)c5)c(OC)c4)[C@H](C)[C@H]3C)cc2OC)cc1OC | Active | inhibition in vivo at 5 mg/kg [2]: 30%; inhibition in vivo at 5 mg/kg [3]: 80%; Activity [4]: Active; Activity [5]: Active; Activity [6]: Non-Toxic; Activity [7]: Non-Toxic |
| COc1cc2ncnc(Nc3ccc(F)c(Cl)c3)c2cc1OCCCN1CCOCC1 |  | Activity [4]: Active |
| C=CCN1[C@H](c2ccc(O[C@H](C)C(=O)c3ccc(OC)c(OC)c3)c(OC)c2)CC[C@H]1c1ccc(O[C@H](C)C(=O)c2ccc(OC)c(OC)c2)c(OC)c1 | inactive |  |
| COc1ccc(C(=O)[C@@H](C)Oc2ccc([C@@H]3C[C@@H](C)[C@@H](c4ccc(O[C@H](C)C(=O)c5ccc(OC)c(OC)c5)c(OC)c4)O3)cc2OC)cc1OC | Dose-dependent effect |  |
| COc1ccc(C(=O)[C@@H](C)Oc2ccc(-c3cccc(-c4ccc(O[C@H](C)C(=O)c5ccc(OC)c(OC)c5)c(OC)c4)n3)cc2OC)cc1OC | inactive |  |
| COc1ccc(C(=O)[C@@H](C)Oc2ccc([C@@H]3CC[C@@H](c4ccc(O[C@H](C)C(=O)c5ccc(OC)c(OC)c5)c(OC)c4)O3)cc2OC)cc1OC | Dose-dependent effect |  |
| COc1ccc(C(=O)[C@@H](C)Oc2ccc(C3=C(c4ccc(O[C@H](C)C(=O)c5ccc(OC)c(OC)c5)c(OC)c4)CCC3)cc2OC)cc1OC | inactive |  |
| COc1ccc(C(=O)[C@@H](C)Oc2ccc(-c3cccc(-c4ccc(O[C@H](C)C(=O)c5ccc(OC)c(OC)c5)c(OC)c4)c3)cc2OC)cc1OC | inactive |  |
